Measurements from PMC3035813 (The Journal of neuroscience : the official journal of the …, 2009).
No end group written: not given here.

Tests used:
GnRH neurons = experiment: GnRH neuron firing, targeted extracellular recordings in brain slices; assay type: cell-based, mouse; conditions: 1 nM, 5 min, n=7
adult male rats = experiment: LH and testosterone in intact adult male rats after icv injection; assay type: in vivo, rat; conditions: 100 pmol kisspeptin-10 icv alone
Outline: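 Intact adult male rats (280–310 g; 14 h light, 22°C) with lateral-ventricle cannulae (4 mm deep; 1 mm posterior, 1.2 mm lateral to bregma), tested 24–48 h after implantation. 5 μl icv injections at 60 min intervals; 100 pmol kisspeptin-10 given with the last. Controls received saline vehicle. Jugular blood was taken 60 min later (180 min). Serum testosterone was measured by commercial kit (sensitivity 0.1 ng/tube; intraassay CV 4.5%).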

## kisspeptin-10 (YNWNSFGLRF; ends and bridges not checked; UniProt Q15726 112-121, looked up)
GnRH neurons
  effect on GnRH neuron firing activity: markedly increased GnRH neuron firing activity
Adult male rats
  testosterone levels at 60-min: 2.17 ± 0.2
